Data set [1] relates to TC71 xenograft. Put plainly: TC71 Ewing sarcoma xenograft in nude mice. Format: in vivo.
Data set [2] has as its system EWS-FLI1 target genes (NR0B1). In words: Quantitative RT-PCR of NR0B1 and EWS-FLI1 target gene expression in TC32 cells. The format is cell-based. The settings on record: for concentration showing equivalent suppression of EWS-FLI1 targets NR0B1, EZH2, and ID2: qPCR, 12 h. In general terms: Real-time PCR tracks product formation cycle by cycle.
In data set [3] the test system is CD-1 mice. Put plainly: Maximum tolerated dose in healthy CD-1 mice. The settings on record: mouse, in vivo.
The subject of data set [4] is HepG2 cells. In words: Time-lapse microscopy of HepG2 proliferation. The format is cell-based. The settings on record: 50 nmol/L mithramycin, 50 nmol/L EC-8042 or 7.5 nmol/L EC-8105.
In data set [5] the test system is γH2AX phosphorylation. Put plainly: DNA damage by phosphorylation of γH2AX. Format: cell-based. The settings on record: 50 nmol/L mithramycin, 50 nmol/L EC-8042 or 7.5 nmol/L EC-8105.
For data set [6], the system named is NR0B1 expression (EWS-FLI1 activity). Put plainly: Immunofluorescence for NR0B1 in xenograft tumor tissue. The format is in vivo, mouse. The settings on record: TC71 xenograft, day 3 of treatment, IP.
Data set [7] deals with EWS-FLI1 target genes EZH2, NR0B1, and ID2. Put plainly: Immunoblot of EWS-FLI1 downstream targets. Format: cell-based. The settings on record: TC32 cells, 50 nmol/L, 18 h. On the technique in general: Immunoblotting shows a protein as a band on a membrane.
Data set [8] relates to Ewing sarcoma cells. In words: Cell proliferation / cell viability IC50 at 48 h. Format: cell-based. To be noted: read-out: cell viability IC50; 48 h of treatment. In short, it runs like this:
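Ewing sarcoma cells (TC32/TC71), STR-authenticated, grown in RPMI 1640 with 10% FBS, 2mM L-Gln and penicillin/streptomycin. Cells exposed to test compound for 48 h and cell number recorded across a dose range. IC50 from non-linear regression over at least 3 independent experiments.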

Data set [9] can be described thus: Serum drug levels in mice. The settings on record: mouse, in vivo.
The subject of data set [10] is rat. In words: Rat toxicity: liver enzymes, liver synthetic function, hematopoiesis. To be noted: in vivo, 8 mg/kg.
Data set [11] relates to TC71 xenograft. The settings on record: TC32 and TC71 xenografts, 1 mg/kg IP M/W/F; cited from earlier work.

As usually defined, the IC50 is the concentration at which inhibition is half-maximal. With `CO[C@@H]([C@@H]1Cc2cc3cc(O[C@H]4CC(O[C@H]5CC(O)[C@H](O)C(C)O5)[C@H](O)C(C)O4)c(C)c(O)c3c(O)c2C(=O)[C@H]1O[C@H]1CC(O[C@H]2CC(O[C@H]3CC(O)[C@H](O)C(C)O3)[C@@H](O)C(C)O2)[C@H](O)C(C)O1)[C@@H](O)C(C)=O` (stereo partly drawn) [EC-8042], in data set [1] (24 mg/kg IP (12% of the IP MTD)), the tumor regression entry is “every tumor in every mouse showed some level of regression”. The “tumor growth rate less per day than the control” value in data set [1] (24 mg/kg IP M/W/F, while being treated) came out at 268.2 mm^3. For the same compound, the “mean tumor size on day 11 of treatment” value in data set [1] (24 mg/kg IP, control 3177 mm^3) was found to be 422.5 mm^3. The “tumor growth less per day than the control” value in [1] (24 mg/kg IV Q3D, while on treatment) is given as 151 mm^3. In addition, the “survival of treated cohort” value in data set [1] (24 mg/kg IV, P <0.0001) is recorded as “extended the survival”. For the same compound, the “effect on panel of EWS-FLI1 target genes” value in data set [2] (Fig. 3B, legend: 15 nM for 18 h or 3 h) is “All the EWS-FLI1 induced targets were suppressed and all the repressed targets were induced to a comparable extent as mithramycin”. The “concentration showing equivalent suppression of EWS-FLI1 targets NR0B1, EZH2, and ID2” value in data set [2] worked out at 50 nmol/L. Also, the “Intraperitoneal MTD” value in [3] (ip) is listed as 200 mg/kg. In addition, the “Intravenous MTD” value in [3] (iv) is listed as 64 mg/kg. In addition, the “proliferation of HepG2 cells” value in data set [4] is “neither EC-8105 or EC-8042 had any effect”. Also, the “DNA damage as measured by phosphorylation of γH2AX” value in [5] is recorded as “no DNA damaging effects”. Besides, the “EWS-FLI1 activity in tumor tissue by NR0B1 immunofluorescent staining” value in [6] was “clear suppression of EWS-FLI1 activity”. In addition, the “suppression of EWS-FLI1 targets EZH2, NR0B1, and ID2 at the protein level” value in data set [7] is reported as “suppressed”. For the same compound, in [8], the half-inhibitory concentration (IC50) stood at 37.8 nM. Further, the “serum levels of drug” value in data set [9] worked out at 4.295 µM. Also, the “other toxicities (myelosuppression, compromise of liver synthetic function)” value in data set [10] is “no evidence of other toxicities”.
With mithramycin [reference compound], the “fold change in NR0B1 expression” value in data set [2] (TC32 cells, 50 nmol/L, 12 hr, qPCR vs GAPDH) amounted to 0.48. In addition, the “concentration showing equivalent suppression of EWS-FLI1 targets NR0B1, EZH2, and ID2” value in [2] is reported as 50 nmol/L. In addition, in data set [7], the “suppression of EWS-FLI1 targets EZH2, NR0B1, and ID2 at the protein level” value is reported as “suppressed”. Further, the IC50 in data set [8] is 15.5 nM. Besides, in data set [11], the xenograft tumor growth result is “markedly suppresses and even regresses tumor growth”.

Values taken from publication PMC4987166 (Clinical cancer research : an official journal of the …, 2016).
